SENP6 inh = inhibitors of human SENP6 protease; Recombinant SENP6 catalytic domain, aminoluciferin luminescence; inhibition, % at 10 µM; 330,000 tested, 1.8% active; AID 2599;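 active means inhibition above about 50% at the single tested dose, limit read from the data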;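 further: plate controls were DMSO wells with enzyme for no effect and DMSO wells lacking enzyme for full effect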
SENP1 FRET inh = SENP1 (human) catalytic domain inhibition; recombinant SENP1 catalytic domain, CyPet-SUMO1-YPet FRET cleavage; inhibition, % at 10 µM; 360,000 tested, 0.21% active; AID 624204;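 active means inhibition at least 30% at 10 µM, raw YFP signal under a set limit, fluorescence ratio 0.5 to 1.5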;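 further: 0% = enzyme with DMSO and 100% = no enzyme wells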
Target sequence (Q9P0U3 419-644 limits assumed): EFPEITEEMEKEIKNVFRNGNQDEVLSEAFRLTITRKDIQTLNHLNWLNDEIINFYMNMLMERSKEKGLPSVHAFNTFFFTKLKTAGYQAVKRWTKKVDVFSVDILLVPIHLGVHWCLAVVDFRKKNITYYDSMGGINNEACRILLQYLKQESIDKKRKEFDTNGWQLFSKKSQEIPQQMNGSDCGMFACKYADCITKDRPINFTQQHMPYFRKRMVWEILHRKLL
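Test system: hSENP1 catalytic domain, recombinant; Amount: 20 pM final SENP1 enzyme; Medium: Tris pH 8 buffer plus EDTA, NaCl, BME, BSA, NP40, catalase; Schedule: 50 min enzyme reaction, room temperature, light-protected; Technique: FRET fluorescence in CFP and YFP emission channels; Controls: no-enzyme wells low, DMSO-plus-enzyme wells high control.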
Platelet DG rel = modulates dense granule release in human platelets; human platelet-rich plasma, SFLLRN dense granule ATP release, luminescence; inhibition, %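 (compounds screened at 7.5 µM in platelet-rich plasma)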; 300,000 tested, 0.22% active; AID 1663;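 active means mean replicate score, as percent of positive control, at or above 50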
SENP8 block-1 = inhibitors of human SENP8 protease; Q96LD8; purified SENP8, Z-RLRGG-aminoluciferin cleavage, luminescence; inhibition, % at 10 µM; 330,000 tested, 1.2% active; in the data active means inhibition above about 50%
SENP7 block = SENP7 protease inhibition; 330,000 tested, 1.5% active; Q9BQF6; AID 434973; recombinant SENP7, Z-RLRGG-aminoluciferin luminescence, 40 min; inhibition, % at 5 µM;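 active means inhibition above about 50% at the single test dose, limit read from the data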;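 further: plate controls were DMSO with enzyme for no effect and no enzyme buffer wells for full effect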
Target sequence (Q9BQF6 706-1050 limits assumed): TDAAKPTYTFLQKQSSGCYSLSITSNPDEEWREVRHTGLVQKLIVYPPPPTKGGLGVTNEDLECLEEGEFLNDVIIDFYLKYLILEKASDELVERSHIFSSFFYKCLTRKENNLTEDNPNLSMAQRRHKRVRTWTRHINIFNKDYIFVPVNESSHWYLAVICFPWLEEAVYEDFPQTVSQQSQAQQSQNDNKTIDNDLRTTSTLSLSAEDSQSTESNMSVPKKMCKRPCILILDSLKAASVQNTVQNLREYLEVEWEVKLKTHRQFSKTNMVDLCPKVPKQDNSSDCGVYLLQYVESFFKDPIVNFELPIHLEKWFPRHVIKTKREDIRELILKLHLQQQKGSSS
SENP8 block-2 = blocks human SENP8 cleavage of Nedd8 substrate | Q96LD8 | recombinant SENP8, Nedd8 substrate fluorescence | inhibition, % at 20 µM | 360,000 tested, 0.64% active | AID 602440; in the data active means inhibition mostly above about 40%, no sharp cut-off; inactive means mostly below about 27%
SENP8 conf = confirmation of human SENP8 protease inhibitors | Recombinant SENP8, Z-RLRGG-aminoluciferin luminescence, 60 min | shares compounds with SENP7 block | inhibition, % at 12.5 µM | 6,200 tested, 40% active;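 active means mean inhibition across replicates above about 50%, limit read from the data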
SENP6 conf = human SENP6 inhibition, confirmed; shares compounds with SENP7 block; recombinant SENP6, Z-RLRGG-aminoluciferin luminescence; inhibition, % at 12.5 µM; 6,200 tested, 58% active; AID 488915
SENP7 conf = confirmation of human SENP7 protease inhibitors | inhibition, % at 12.5 µM | shares compounds with SENP7 block | AID 488917 | 6,200 tested, 69% active | recombinant SENP7, Z-RLRGG-aminoluciferin luminescence, 40 min
Casp3 select = caspase-3 inhibition (SENP selectivity assay) | 6,200 tested, 60% active | AID 488918 | shares compounds with SENP7 block | inhibition, % at 12.5 µM | purified caspase-3, Z-DEVD-aminoluciferin luminescence, 60 min;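 active means mean inhibition above about 50%, limit read from the data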;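 further: plate controls were enzyme with DMSO for no effect and wells without caspase-3 for full effect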
Luc interf = interferes with luciferase luminescence in SENP counter-screen. Pre-incubated SENP8/Z-RLRGG-aminoluciferin, luciferase luminescence interference. 6,200 tested, 39% active. inhibition, % at 12.5 µM. shares compounds with SENP7 block;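 active means mean inhibition above about 50% when retested at one dose, limit read from the data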;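 further: plate controls were DMSO wells with completed reaction for no effect and substrate without enzyme for full effect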
* marks the source's active call; other numbers are inactive results; i = inactive; x = no result given. The list is not random: actives were taken first. Their share in the collection is about 2.6%.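 How the source made its calls, unless noted: active means mean inhibition above about 50% in the one-dose retest (limit read from the data); inactive means the rest.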

SMILES	SENP6 inh	SENP1 FRET inh	Platelet DG rel	SENP8 block-1	SENP7 block	SENP8 block-2	SENP8 conf	SENP6 conf	SENP7 conf	Casp3 select	Luc interf
C=C(C)Cn1c(N2CCN(c3ccc(OC)cc3)CC2)nc2c1c(=O)n(C)c(=O)n2C	10	1	14	2	-3	15	x	x	x	x	x
O=C1C(c2ccccc2)=[N+]([O-])c2ccccc21	64*	3	7	23	45	i	55*	69*	75*	61*	27
C=CCN(CC=C)c1ncnc2[nH]ncc12	x	0	x	x	x	1	x	x	x	x	x
COc1ccc2nc(SCC(N)=O)[nH]c2c1	-1	-1	-1	5	10	13	x	x	x	x	x
Clc1ccc(-c2cn3c(n2)-c2ccccc2C3)cc1Cl	94*	-1	7	93*	98*	2	43	84*	94*	80*	38
CC1=NN(c2ccccc2)C(=O)/C1=C/c1ccc(-c2ccc(C)c(C(=O)O)c2)o1	18	x	-12	12	3	x	x	x	x	x	x
Cn1c(=NC(=O)C2=NNC(=O)CC2)sc2ccccc21	-27	0	-3	-7	-2	-33	x	x	x	x	x
COc1ccc(C)cc1NC(=O)c1ccc2c(O)c(S(=O)(=O)c3ccccc3)c(=O)[nH]c2c1	-7	0	8	5	-2	1	x	x	x	x	x
CC(C)C[C@H](NC(=O)OC(C)(C)C)C(=O)N/N=C/c1ccc2nccnc2c1	-12	4	1	8	51*	-41	-8	-3	5	0	-2
N#C/C(=C/c1cccs1)c1nc2ccccc2[nH]1	48	-59	2	30	57*	-68	44	48	84*	58*	22
CCOC(=O)C1=NNC2(c3ccc(C)cc3)C(=O)N(c3ccc(Cl)cc3)C(=O)C12 (stereo not drawn)	-15	2	8	-14	0	23	x	x	x	x	x
N/C(=N\OC(=O)c1ccc2c(c1)OCO2)c1ccc(Cl)cc1	87*	-1	-5	76*	-6	0	23	68*	94*	86*	18
Cn1cccc1/C=N/NC(=O)c1cc2ccccc2cc1O	59*	12	25	49	48	-207	56*	54*	84*	68*	2
O=C(OCc1ccccc1Cl)c1cccnc1Cl	63*	-1	2	20	28	11	32	35	72*	42	36
Cc1ccc(NS(=O)(=O)c2c(C)[nH]c(C)c2C(=O)N2CCCCC2)c(Cl)c1	-5	1	-2	-5	11	13	x	x	x	x	x
Nc1ccc(Sc2ccccc2Cl)nc1	1	2	-2	1	-2	14	x	x	x	x	x
Cc1ccc(-c2nc3ccccc3c(=O)o2)cc1	54*	5	-1	7	45	-16	39	32	47	22	33
O=C(C(=O)c1ccc(O)cc1)c1ccccc1	-31	3	7	1	10	18	x	x	x	x	x
Cc1ccc(S(=O)(=O)N2CCOC2CNC(=O)C(=O)NCc2ccncc2)cc1 (stereo not drawn)	11	3	-1	5	13	23	x	x	x	x	x
Cc1cc2[nH]c(=O)cc(-c3ccccc3)n2n1	22	-4	3	24	2	-299	x	x	x	x	x
COc1ccc(O)c(-c2cc(-c3cccc(Br)c3)n[nH]2)c1	59*	-15	0	24	7	-11	40	34	69*	-1	5
O=C(/C=C/c1ccccc1)c1ccc2c(c1)OCO2	82*	2	-20	76*	93*	12	20	51*	33	28	90*
CC(C)C[C@H]1CN(CCCC[C@H]2CNC(=O)C(=O)N2CCc2ccccc2)C(=O)C(=O)N1CC1CCCCC1	x	2	x	x	x	19	x	x	x	x	x
Oc1ccc(Br)cc1C1Nc2ccccc2S1 (stereo not drawn)	35	-128	1	38	79*	-291	-21	-10	-4	9	-2
CCCCNC(=O)c1sc(=S)n(-c2ccccc2OC)c1N	5	0	4	3	-2	8	x	x	x	x	x
SMILES	SENP6 inh	SENP1 FRET inh	Platelet DG rel	SENP8 block-1	SENP7 block	SENP8 block-2	SENP8 conf	SENP6 conf	SENP7 conf	Casp3 select	Luc interf
O=C1/C(=C\c2ccc3ccccc3c2)CCCc2ccccc21	-15	-1	1	22	31	19	x	x	x	x	x
Cc1ccc(NC(=O)c2cnccn2)cc1C	69*	1	10	39	71*	12	66*	61*	83*	84*	63*
Oc1cc(O)cc(/C=C/c2ccc(O)c(O)c2)c1	65*	-3	x	44	45	-384	63*	71*	83*	63*	73*
CC(Nc1cccc2ccccc12)C(=O)N/N=C/c1ccccn1 (stereo not drawn)	81*	-13	2	85*	45	18	-9	5	-4	1	4
Cc1c(NC(=O)COc2cccc(Br)c2)c(=O)n(-c2ccccc2)n1C	-12	2	-14	-5	-11	6	x	x	x	x	x
COC(=O)c1sccc1NC(=O)c1ccc(C)o1	-17	1	-1	-5	-10	-21	x	x	x	x	x
O=C(c1cc(-c2ccc(Br)cc2)on1)N1CCCC1	55*	1	5	39	42	12	4	7	33	39	9
O=C(Nc1ccc(OCc2ccccc2)cc1)Nc1ccccc1C(=O)NCCCN1CCOCC1	95*	-1	8	95*	97*	-4	98*	100*	103*	98*	88*
CSc1nsc(NC(=O)OCc2ccc(Cl)cc2)n1	30	0	-1	5	-5	6	x	x	x	x	x
Cc1ccc(-n2nnc(-c3cccnc3Cl)n2)cc1	74*	-2	-1	52*	76*	12	36	52*	42	38	17
COc1ccc(C(=O)Nc2ccc([N+](=O)[O-])cn2)cc1OC	-2	0	8	-10	2	13	x	x	x	x	x
CN(C)S(=O)(=O)c1cccc(NC(=O)c2cccc(S(=O)(=O)N3CCc4ccccc43)c2)c1	-2	1	x	-8	-7	8	x	x	x	x	x
